target: Translocator protein (Rattus norvegicus, UniProt P16257); experiment: Displacement of [3H]PK115 from peripheral benzodiazepine receptor in Sprague-Dawley rat cortical membrane
Method in brief: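 Male Sprague–Dawley rats, 200–250 g; cerebral cortex homogenized in ice-cold PBS pH 7.4, washed twice by centrifugation at 40,000g. Filtration on PEI-presoaked GF/B filters, scintillation counting. IC50 from 6–10 concentrations in triplicate; mean ± SEM of three determinations.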

Sequence of Translocator protein (P16257 whole entry, looked up): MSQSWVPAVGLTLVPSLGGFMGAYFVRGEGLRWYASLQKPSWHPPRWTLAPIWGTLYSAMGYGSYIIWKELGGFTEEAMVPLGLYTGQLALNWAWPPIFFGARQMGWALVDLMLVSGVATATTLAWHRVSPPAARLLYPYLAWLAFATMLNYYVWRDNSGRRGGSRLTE

IC50 [nM] | Compound
12 | COc1ccc(N(C)C(=O)/C=C2\c3nc4ccccc4cc3C(=O)N2c2ccccc2)cc1
15 | CCN(Cc1ccccc1)C(=O)/C=C1\c2nc3ccccc3cc2C(=O)N1c1ccc(Cl)cc1
320 | C#CCN(C)C(=O)/C=C1\c2nc3ccccc3cc2C(=O)N1c1ccc(Cl)cc1
2360 | COc1ccc(N(C)C/C=C2\c3nc4ccccc4cc3C(=O)N2c2ccc(Cl)cc2)cc1
44 | CN(C(=O)/C=C1\c2nc3ccccc3cc2C(=O)N1c1ccc(Cl)cc1)c1ccccc1
26 | CN(Cc1ccccc1)C(=O)/C=C1\c2nc3ccccc3cc2C(=O)N1c1ccc(Cl)cc1
10 | CN(C(=O)/C=C1\c2nc3ccccc3cc2C(=O)N1c1ccccc1)c1ccc(Cl)cc1
74 | CN(C(=O)/C=C1\c2nc3ccccc3cc2C(=O)N1c1ccc(Cl)cc1)c1ccc(O)cc1
0.9 | COc1ccc(N(C)C(=O)/C=C2\c3nc4ccccc4cc3C(=O)N2c2ccc(Cl)cc2)cc1
76 | COc1ccc(NC(=O)/C=C2\c3nc4ccccc4cc3C(=O)N2c2ccc(Cl)cc2)cc1
0.62 | CN(C(=O)/C=C1\c2nc3ccccc3cc2C(=O)N1c1ccc(Cl)cc1)c1ccc(Cl)cc1
